Measurements as given in ChEMBL document CHEMBL1129359, “Alkyl and alkoxyethyl antineoplastic phospholipids” (J Med Chem, 1996).
In brackets after ≈: the same amount, converted by molar mass. Activity calls are given as the source filed them. The calls are words filed in the database; no cut-off is given here.

Experiments:
LXFL 529/ LXFS 538 = assay: In vitro cytotoxicity in nonsmall cell lung carcinoma cell line LXFL 529 and small cell lung carcinoma cell line LXFS 538 human tumor xenografts.; assay type: functional
Procedure, shortened: (§1)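 Double-layer soft-agar clonogenic assay. Tumor cells come from human tumor xenografts serially passaged in nude mice. Cells are dispersed with collagenase 0.05%, DNase 0.07% and hyaluronidase 0.1% (37 °C, 30 min), sieved, and viability is checked by trypan blue. 20 000–200 000 cells go in 0.4% agar over a 0.7% agar base in IMDM with 20% FCS. Drug is overlaid continuously for at least 1 week.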

[1] = In vitro cytotoxic effect in 1 of 6 human tumor xenografts, LXFS; assay type: functional; procedure, shortened: as §1
[2] = biological target: T1, M-phase inducer phosphatase 1 (Homo sapiens, UniProt P30304); assay: Inhibition of Cell division cycle 25 (Cdc25) phosphatase
T1 sequence (P30304 whole entry): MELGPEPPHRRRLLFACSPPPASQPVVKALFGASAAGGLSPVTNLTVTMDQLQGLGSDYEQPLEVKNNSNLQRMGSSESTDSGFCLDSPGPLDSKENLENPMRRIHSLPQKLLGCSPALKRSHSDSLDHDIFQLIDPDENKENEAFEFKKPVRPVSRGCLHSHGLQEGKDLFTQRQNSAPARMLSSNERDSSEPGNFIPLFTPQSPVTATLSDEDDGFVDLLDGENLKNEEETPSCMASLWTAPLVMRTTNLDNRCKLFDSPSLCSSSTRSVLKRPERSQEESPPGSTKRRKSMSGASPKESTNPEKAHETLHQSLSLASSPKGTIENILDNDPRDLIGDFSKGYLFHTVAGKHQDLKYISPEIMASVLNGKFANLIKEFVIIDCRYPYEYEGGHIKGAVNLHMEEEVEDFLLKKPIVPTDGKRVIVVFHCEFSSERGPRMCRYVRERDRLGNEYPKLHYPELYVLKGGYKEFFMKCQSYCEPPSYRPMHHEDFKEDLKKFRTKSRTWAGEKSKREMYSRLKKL
Procedure, shortened: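 Enzyme is GST-human cdc25A fusion expressed in E. coli and purified on glutathione-agarose. Enzyme and DTT in Tris buffer are preincubated 15 min at 37 °C. The reaction starts with p-nitrophenyl phosphate (500 mM stock) and runs 60 min at 37 °C. Absorbance is read at 405 nm, and the no-enzyme blank is subtracted.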

[3] = system: panel of six human tumor xenografts (Homo sapiens); assay: In vitro cytotoxicity in six human tumor xenografts.
[4] = In vitro cytotoxic effect in 2 of 6 human tumor xenografts, LXFE and RXF; assay type: functional; settings: in the assay text read “LXFL” for “LXFE”; procedure, shortened: as §1
RXF 423 = assay: In vitro cytotoxicity against human tumor xenograft RXF 423 renal cancer; assay type: functional; procedure, shortened: as §1
CXF1103 = assay: In vitro cytotoxicity against human tumor xenograft CXF 1103 colorectal adenocarcinoma; assay type: functional; procedure, shortened: as §1
OVXF1023 cell line = assay: In vitro cytotoxicity against human tumor xenograft OVXF1023 ovarian adenocarcinoma; assay type: functional; procedure, shortened: as §1
LXFS538 = assay: In vitro cytotoxicity against human tumor xenograft LXFS 538 small cell lung carcinoma; assay type: functional; procedure, shortened: as §1
LXFL 529 = assay: In vitro cytotoxicity against human tumor xenograft LXFL 529 Nonsmall cell lung carcinoma; assay type: functional; procedure, shortened: as §1
MEXF989 = assay: In vitro cytotoxicity against human tumor xenograft MEXF 989 melanoma; assay type: functional; procedure, shortened: as §1
[5] = In vitro cytotoxic effect in 2 of 6 human tumor xenografts, LXFL and LXFS; assay type: functional; procedure, shortened: as §1
[6] = In vitro cytotoxic effect in 1 of 6 human tumor xenografts, RXF; assay type: functional; procedure, shortened: as §1
[7] = In vitro cytotoxic effect in 3 of 6 human tumor xenografts, LXFS, MEXF and RXF; assay type: functional; procedure, shortened: as §1
[8] = In vitro cytotoxic effect in 0 of 6 human tumor xenografts; assay type: functional; procedure, shortened: as §1
[9] = In vitro cytotoxic effect in 4 of 6 human tumor xenografts, LXFL, LXFS, MEXF and OVXF; assay type: functional; procedure, shortened: as §1
[10] = In vitro cytotoxic effect in 2 of 6 human tumor xenografts, LXFS and RXF; assay type: functional; procedure, shortened: as §1
[11] = biological target: Cyclin-dependent kinase 1 (starfish); assay: Inhibition of Cell division cycle 2 (cdc2) kinase

Structure (SMILES) | IC50 [2] [µM] | Mean IC70 (LXFL 529/ LXFS 538) [µg/mL] | Mean IC70 [3] [µg/mL] | IC70 (RXF 423) [µg/mL] | IC70 (CXF1103) [µg/mL] | IC70 (OVXF1023 cell line) [µg/mL] | IC70 (LXFS538) [µg/mL] | IC70 (LXFL 529) [µg/mL] | IC70 (MEXF989) [µg/mL] | further results
CCCCCCCCCCCCOCCOP(=O)([O-])OCC[N+]1(C)CCOCC1 | 610 | >10 |  |  |  |  |  |  |  | Cytotoxicity [1]: Weak activity
CCCCCCCCCCCCOP(=O)([O-])OCC[N+]1(C)CCCCC1 | > 1000 |  | >10 |  |  |  |  |  |  | Cytotoxicity [1]: Weak activity
CCCCCCCCCCCCCCOP(=O)([O-])OCC[N+]1(C)CCOCC1 | 290 |  | >10 |  |  |  |  |  |  | Cytotoxicity [6]: Weak activity
CCCCCCCCCCCCCCCCOCCOP(=O)([O-])OCC[N+]1(C)CCOCC1 | 1000 | 7.8 |  | 4.76 (≈ 9.64 µM) | > 10 | > 10 | 5.12 (≈ 10.4 µM) | 10.4 (≈ 21 µM) | 8.76 (≈ 17.7 µM) | Cytotoxicity [7]: Weak activity
CCCCCCCCCCCCOP(=O)([O-])OCC[N+]1(C)CCOCC1 | 500 |  | >10 |  |  |  |  |  |  | NA [8]: inactive
CCCCCCCCCCCCCCCCOP(=O)([O-])OCC[N+]1(C)CCOCC1 | 40 |  | >10 |  |  |  |  |  |  | Cytotoxicity [6]: Weak activity
CCCCCCCCCCCCCCOCCOP(=O)([O-])OCC[N+]1(C)CCOCC1 | 380 | 8.6 |  | 6.74 (≈ 14.5 µM) | > 10 | > 10 | 5.85 (≈ 12.6 µM) | 10 (≈ 21.5 µM) | > 10 | Cytotoxicity [10]: Weak activity
CCCCCCCCCCCCCCOP(=O)([O-])OCC[N+]1(C)CCCCC1 | 490 |  | >10 |  |  |  |  |  |  | IC50 [11]: > 1000 µM; NA [8]: inactive

Second part, led by results:

IC50 [2] [µM] | Structure (SMILES) | Mean IC70 (LXFL 529/ LXFS 538) [µg/mL] | Mean IC70 [3] [µg/mL] | IC70 (RXF 423) [µg/mL] | IC70 (CXF1103) [µg/mL] | IC70 (OVXF1023 cell line) [µg/mL] | IC70 (LXFS538) [µg/mL] | IC70 (LXFL 529) [µg/mL] | IC70 (MEXF989) [µg/mL] | further results
25 | CCCCCCCCCCCCCCCCOP(=O)([O-])OCC[N+](C)(C)C [MILTEFOSINE] |  | 8 | 2.75 (≈ 6.76 µM) | > 10 | > 10 | > 10 | 9.57 (≈ 23.5 µM) | > 10 | Cytotoxicity [4]: Weak activity
100 | CCCCCCCCCCCCCCCCOCCOP(=O)([O-])OCC[N+]1(C)CCCCC1 | 7.9 |  | 10 (≈ 20.3 µM) | > 10 | > 10 | 4.54 (≈ 9.23 µM) | 5.38 (≈ 10.9 µM) | > 10 | Cytotoxicity [5]: Weak activity
460 | CCCCCCCCCCCCCCCCOP(=O)([O-])OCC[N+]1(C)CCCCC1 |  | 5.6 | 10 (≈ 22.3 µM) | > 10 | 7.8 (≈ 17.4 µM) | 1.9 (≈ 4.23 µM) | 4.33 (≈ 9.67 µM) | 4.64 (≈ 10.4 µM) | Cytotoxicity [9]: Weak activity
300 | CCCCCCCCCCCCCCOCCOP(=O)([O-])OCC[N+]1(C)CCCCC1 | >10 |  |  |  |  |  |  |  | Cytotoxicity [1]: Weak activity
